Format in all cases: functional
Test [1] relates to Escherichia coli. Kind of test: Antibacterial activity was determined against Escherichia coli NIHJ JC-2 (Gram-negative). In short, it runs like this:
(§1)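 2-fold agar dilution on Müller-Hinton agar. Overnight broth cultures were diluted to about 10^6 CFU/mL, and 10^4 CFU/spot was applied to plates with graded drug concentrations. Plates were incubated 18 h at 37 °C.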

Test [2] deals with Staphylococcus epidermidis. Kind of test: Antibacterial activity was determined against Staphylococcus epidermidis ATCC 12228 (Gram-positive). In short, it runs like this: as §1
Test [3] concerns Staphylococcus aureus. The test can be described thus: Antibacterial activity was determined against Staphylococcus aureus FDA 209P (Gram-positive). In short, it runs like this:
as §1

In test [4] the test system is Pseudomonas aeruginosa. The test can be described thus: Antibacterial activity was determined against Pseudomonas aeruginosa ATCC 10145 (Gram-negative). In short, it runs like this: as §1
The test system of test [5] is Klebsiella pneumoniae. The test can be described thus: Antibacterial activity was determined against Klebsiella pneumoniae NCTC 9632 (Gram-negative). In short, it runs like this:
as §1

The test system of test [6] is Staphylococcus aureus. The test can be described thus: Antibacterial activity was determined against Methicillin-resistant Staphylococcus aureus (MRSA) 5038 (Gram-positive).
Test [7] has as its system Serratia marcescens. The test can be described thus: Antibacterial activity was determined against Serratia marcescens ATCC 12648 (Gram-negative). Summed up:
as §1

Test [8] has as its system Enterococcus faecalis. The test can be described thus: Antibacterial activity was determined against Enterococcus faecalis ATCC 21212 (Gram-positive). In short, it runs like this:
as §1

Test [9] relates to Mus musculus. Kind of test: Antibacterial activity was determined against MRSA 5038 at a challenge dose of 1.00*10e7 (cells/mouse) administered subcutaneously. The following applies: sc. In short, it runs like this:
(§2)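 Cultures were grown overnight at 37 °C in tryptic soy broth (S. aureus, MRSA, E. faecalis) or Müller-Hinton broth (E. coli, S. pneumoniae). Graded doses were given subcutaneously 1 h post-infection. ED50 was calculated by probit from day-7 survival, with 95% confidence limits.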

In test [10] the test system is Mus musculus. The test can be described thus: Antibacterial activity was determined against Staphylococcus aureus Smith at a challenge dose of 1.32*10e7 (cells/mouse) administered subcutaneously. The following applies: sc. Summed up: as §2

With `Nc1nc(/C(=N/OC2CCCC2)C(=O)N[C@@H]2C(=O)N3C(C(=O)O)=C(CSc4cc[n+](CC(=O)N5CCC(O)CC5)cc4)OC[C@H]23)cs1.O=S(=O)([O-])O`, the MIC in [1] is 1.56 µg/mL; in test [2], 0.39 µg/mL; in test [3], 0.2 µg/mL; in test [4], 12.5 µg/mL; in test [5], 0.78 µg/mL; in test [6], 25 µg/mL. In addition, the MIC in [7] and in test [8] was 3.13 µg/mL throughout.
For the compound `CN(C)C(=O)C[n+]1ccc(SCC2=C(C(=O)O)N3C(=O)[C@@H](NC(=O)/C(=N\OC4CCCC4)c4csc(N)n4)[C@H]3CO2)cc1.O=S(=O)([O-])O`, the MIC came out at 0.78 µg/mL in test [1]; 0.39 µg/mL in test [2]; 0.2 µg/mL in test [3]; 12.5 µg/mL in [4]; 0.78 µg/mL in test [5]; 12.5 µg/mL in test [6]. Besides, the MIC in test [7] and in test [8] was 1.56 µg/mL throughout.
For the compound `Nc1nc(/C(=N/OC2CCCC2)C(=O)N[C@@H]2C(=O)N3C(C(=O)O)=C(CSc4cc[n+](CC(=O)c5ccccc5)cc4)OC[C@H]23)cs1.O=S(=O)([O-])O`, the MIC amounted to 1.56 µg/mL in [1]; 0.39 µg/mL in test [2]; 0.2 µg/mL in [3]; 25 µg/mL in [4]; 1.56 µg/mL in [5]; 12.5 µg/mL in test [6]. Further, the values for the MIC in test [7] and in [8] were 3.13 µg/mL and 1.56 µg/mL, respectively.
Turning to `CC(C)(C)NC(=O)C[n+]1ccc(SCC2=C(C(=O)O)N3C(=O)[C@@H](NC(=O)/C(=N\OC4CCCC4)c4csc(N)n4)[C@H]3CO2)cc1.O=S(=O)([O-])O`, the MIC was found to be 1.56 µg/mL in test [1]; 0.39 µg/mL in test [2]; 0.2 µg/mL in test [3]; 25 µg/mL in test [4]; 1.56 µg/mL in test [5]; 12.5 µg/mL in [6]. Besides, the MIC in [7] was 3.13 µg/mL; in test [8], 1.56 µg/mL.
Consider `N#CC[n+]1ccc(SCC2=C(C(=O)O)N3C(=O)[C@@H](NC(=O)/C(=N\OC4CCCC4)c4csc(N)n4)[C@H]3CO2)cc1.O=S(=O)([O-])O`, for which the MIC in [1] was determined as 0.39 µg/mL; in test [2], 0.2 µg/mL; in test [3], 0.2 µg/mL; in [4], 6.25 µg/mL; in test [5], 0.39 µg/mL; in [6] it was 12.5 µg/mL. Moreover, the MIC in test [7] and in [8] was 1.56 µg/mL in each case.
Take `C#CC[n+]1ccc(SCC2=C(C(=O)O)N3C(=O)[C@@H](NC(=O)/C(=N\OC4CCCC4)c4csc(N)n4)[C@H]3CO2)cc1.O=S(=O)([O-])O`: the MIC in test [1] came out at 0.39 µg/mL; in [2], 0.1 µg/mL; in test [3], 0.2 µg/mL; in [4], 6.25 µg/mL; in test [5], 0.39 µg/mL; in test [6] it was 6.25 µg/mL. Further, the MIC in test [7] and in [8] was 1.56 µg/mL in each case.
Consider `CC(C)=CC[n+]1ccc(SCC2=C(C(=O)O)N3C(=O)[C@@H](NC(=O)/C(=N\OC4CCCC4)c4csc(N)n4)[C@H]3CO2)cc1.O=S(=O)([O-])O`, for which the MIC in test [1] stood at 0.78 µg/mL; in test [2], 0.2 µg/mL; in test [3], 0.2 µg/mL; in [4] it was 12.5 µg/mL; in test [5], 0.78 µg/mL; in test [6], 12.5 µg/mL. The MIC in test [7] and in test [8] was 1.56 µg/mL in each case.
For the compound `CC(=O)C[n+]1ccc(SCC2=C(C(=O)O)N3C(=O)[C@@H](NC(=O)/C(=N\OC4CCCC4)c4csc(N)n4)[C@H]3CO2)cc1.O=S(=O)([O-])O`, the MIC was 0.39 µg/mL in [1]; 0.2 µg/mL in test [2]; 0.2 µg/mL in test [3]; 6.25 µg/mL in [4]; 0.39 µg/mL in [5]; 6.25 µg/mL in test [6]. For the same compound, the MIC in [7] and in test [8] was 0.78 µg/mL each time. Further, the ED50 is 2.76 mg/kg in [9] and 0.18 mg/kg in test [10].

In general, MIC refers to the least concentration at which growth counts as inhibited. The ED50 is the midpoint of the dose-response relation. A high value points to a need for a large dose.

The record behind these values is ChEMBL document CHEMBL1128396, “Synthesis and biological evaluation of a series of new parenteral optically active 3-[[(N-alkylpyridinium-4'-yl)thio]methyl]-2-oxaisocephems” (1995).
